This is an account of results in ChEMBL document CHEMBL2086340, “Synthesis and biological evaluation of 2-benzylamino-4(5)-(6-methylpyridin-2-yl)-5(4)-([1,2,4]triazolo[1,5-a]-pyridin-6-yl)thiazoles as transforming growth factor-β type 1 receptor kinase inhibitors” (Eur J Med Chem, 2012).

Some results are limits rather than exact numbers.

Assay [1] deals with Mitogen-activated protein kinase 14 (Homo sapiens, UniProt Q16539). Kind of assay: Inhibition of human recombinant p38alpha expressed in Escherichia coli using ATF2 as a substrate by radioisotopic protein kinase assay.
Sequence of Mitogen-activated protein kinase 14 (Q16539 whole entry): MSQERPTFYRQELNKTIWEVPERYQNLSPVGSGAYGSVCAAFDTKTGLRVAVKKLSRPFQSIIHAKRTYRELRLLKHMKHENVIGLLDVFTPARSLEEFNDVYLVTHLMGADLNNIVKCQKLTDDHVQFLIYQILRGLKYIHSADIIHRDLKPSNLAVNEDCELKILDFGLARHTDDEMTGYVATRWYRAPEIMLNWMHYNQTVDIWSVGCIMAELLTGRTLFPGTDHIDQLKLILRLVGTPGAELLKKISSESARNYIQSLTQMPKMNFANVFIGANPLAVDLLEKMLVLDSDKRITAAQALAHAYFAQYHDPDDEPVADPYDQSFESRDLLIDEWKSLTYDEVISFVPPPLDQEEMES
Another assay has as its target T1, TGF-beta receptor type-1 (Homo sapiens, UniProt P36897).
T1 sequence (P36897 whole entry): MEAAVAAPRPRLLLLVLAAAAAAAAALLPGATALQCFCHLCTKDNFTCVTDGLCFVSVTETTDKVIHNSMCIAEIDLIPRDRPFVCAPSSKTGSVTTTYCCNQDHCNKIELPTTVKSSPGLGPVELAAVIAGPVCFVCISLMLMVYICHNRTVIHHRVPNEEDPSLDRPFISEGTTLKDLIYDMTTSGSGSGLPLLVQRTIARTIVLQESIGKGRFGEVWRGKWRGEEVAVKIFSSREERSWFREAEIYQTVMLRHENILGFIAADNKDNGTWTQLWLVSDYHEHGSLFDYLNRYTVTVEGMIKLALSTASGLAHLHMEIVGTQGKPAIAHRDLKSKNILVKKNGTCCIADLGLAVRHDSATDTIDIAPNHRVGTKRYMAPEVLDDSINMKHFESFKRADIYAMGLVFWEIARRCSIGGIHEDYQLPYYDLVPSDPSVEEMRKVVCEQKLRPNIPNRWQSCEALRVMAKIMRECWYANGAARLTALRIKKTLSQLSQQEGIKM
The assay can be described thus: Inhibition of human recombinant GST-fused ALK5 expressed in Sf9 cells using casein as a substrate by radioisotopic protein kinase assay.

The species named for the next assay is Homo sapiens. The assay can be described thus: Selectivity index, ratio of IC50 for human recombinant p38alpha to IC50 for human recombinant ALK5. The method, boiled down:
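Index is IC50(p38α)/IC50(ALK5), each from a radioisotopic ³³P protein kinase assay run by a contract lab. The p38α was untagged human recombinant protein expressed in E. coli and purified on Ni–NTH–agarose, with ATF2 as substrate. The ALK5 kinase domain was human recombinant GST-fusion protein from baculovirus-infected Sf9 cells, with casein as substrate.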

For orientation: IC50 means the point on the concentration scale where inhibition reaches its midpoint. `Cc1cccc(-c2nc(NCc3ccccc3C)sc2-c2ccc3ncnn3c2)n1`: the IC50 in assay [1] is > 10000 nM; on TGF-beta receptor type-1, 16.9 nM. Further, the Ratio IC50 in the assay filed under Homo sapiens was > 592.
Taken in the same sequence, the figures for `Cc1cccc(-c2nc(NCc3cccc(C#N)c3)sc2-c2ccc3ncnn3c2)n1` were 3780 nM, 9.26 nM and 408.
With `Cc1ccc(CNc2nc(-c3cccc(C)n3)c(-c3ccc4ncnn4c3)s2)cc1`, the IC50 in assay [1] is > 10000 nM; on TGF-beta receptor type-1 it was 8.75 nM. The Ratio IC50 in the assay filed under Homo sapiens is > 1140.
With `Cc1cccc(-c2[nH]c(Cc3cccc(C(N)=O)c3)nc2-c2ccc3nccnc3c2)n1`, the Ratio IC50 in the assay filed under Homo sapiens is 28.
With `Cc1cccc(-c2nc(NCc3ccc(F)cc3)sc2-c2ccc3ncnn3c2)n1`, the values for the IC50 (in assay [1]; at TGF-beta receptor type-1) were 9200 nM and 8.61 nM, respectively. In addition, in the assay filed under Homo sapiens, the Ratio IC50 was found to be 1070.
In the same order, the values of `Cc1cccc(-c2nc(NCc3ccc(OC(F)(F)F)cc3)sc2-c2ccc3ncnn3c2)n1` are > 10000 nM, 60.9 nM and > 164.
In the same order, the values of `Cc1cccc(-c2nc(NCc3cc(Cl)cc(Cl)c3)sc2-c2ccc3ncnn3c2)n1` are > 10000 nM, 15.1 nM and > 662.
As to `COc1cc(CNc2nc(-c3cccc(C)n3)c(-c3ccc4ncnn4c3)s2)cc(OC)c1`, the IC50 in assay [1] is 7990 nM; at TGF-beta receptor type-1, 16.5 nM. Also, in the assay listed under Homo sapiens, the Ratio IC50 stood at 484.
In the same order, the values of `Cc1cccc(-c2nc(NCc3cccc(C)c3C)sc2-c2ccc3ncnn3c2)n1` are > 10000 nM, 22.1 nM and > 452.
Taken in the same sequence, the figures for `Cc1cccc(-c2nc(NCc3ccccc3Cl)sc2-c2ccc3ncnn3c2)n1` were 5860 nM, 15.5 nM and 378.
Taken in the same sequence, the figures for `Cc1cccc(-c2nc(NCc3cccc(F)c3F)sc2-c2ccc3ncnn3c2)n1` were 7200 nM, 29.4 nM and 245.
For `Cc1cccc(-c2nc(NCc3cccc(C(N)=O)c3)sc2-c2ccc3ncnn3c2)n1`, the values for the IC50 (in assay [1]; at TGF-beta receptor type-1) were 6190 nM and 13.6 nM, respectively. In addition, the Ratio IC50 in the assay filed under Homo sapiens was determined as 455.
With `Cc1cccc(-c2nc(NCc3ccccc3)sc2-c2ccc3ncnn3c2)n1`, the IC50 in assay [1] came to 5530 nM; at TGF-beta receptor type-1, 11.3 nM. For the same molecule, the Ratio IC50 in the assay listed under Homo sapiens was determined as 489.
In the same order, the values of `Cc1cccc(-c2nc(NCc3cccc(F)c3)sc2-c2ccc3ncnn3c2)n1` are 3530 nM, 7.01 nM and 504.
With `Cc1cccc(-c2sc(NCc3ccccc3)nc2-c2ccc3ncnn3c2)n1`, the figures for the IC50 (in assay [1]; at TGF-beta receptor type-1) were 8820 nM and 24.5 nM, respectively. Further, the Ratio IC50 in the assay filed under Homo sapiens stood at 360.
`Cc1cccc(CNc2nc(-c3cccc(C)n3)c(-c3ccc4ncnn4c3)s2)c1`: the half-inhibitory concentration (IC50) was 5370 nM in assay [1] and 11.2 nM at TGF-beta receptor type-1. Moreover, the Ratio IC50 in the assay filed under Homo sapiens was 479.
Taken in the same sequence, the figures for `Cc1cccc(-c2sc(NCc3ccccc3F)nc2-c2ccc3ncnn3c2)n1` were > 10000 nM, 21.2 nM and > 472.
In the same order, the values of `Cc1cccc(-c2nc(NCc3cccc(OC(F)(F)F)c3)sc2-c2ccc3ncnn3c2)n1` are 7390 nM, 19.3 nM and 383.
As to `Cc1cccc(-c2nc(NCc3ccc(F)c(F)c3)sc2-c2ccc3ncnn3c2)n1`, the results for the IC50 (in assay [1]; at TGF-beta receptor type-1) were 3580 nM and 7.43 nM, respectively. Moreover, the Ratio IC50 in the assay filed under Homo sapiens was 482.
Turning to `COc1ccc(CNc2nc(-c3cccc(C)n3)c(-c3ccc4ncnn4c3)s2)cc1OC`, the values for the IC50 (in assay [1]; on TGF-beta receptor type-1) were > 10000 nM and 47.7 nM, respectively. Further, the Ratio IC50 in the assay listed under Homo sapiens was > 210.
Taken in the same sequence, the figures for `Cc1cccc(-c2nc(NCc3cccc(Cl)c3)sc2-c2ccc3ncnn3c2)n1` were 3280 nM, 10.2 nM and 322.
With `Cc1cccc(-c2sc(NCc3cccc(C(N)=O)c3)nc2-c2ccc3ncnn3c2)n1`, the results for the IC50 (in assay [1]; at TGF-beta receptor type-1) were > 10000 nM and 12 nM, respectively. The Ratio IC50 in the assay filed under Homo sapiens was > 833.
With `Cc1cccc(-c2nc(NCc3cc(F)cc(F)c3)sc2-c2ccc3ncnn3c2)n1`, the IC50 in assay [1] is 3820 nM; on TGF-beta receptor type-1 it was 8.92 nM. Also, in the assay listed under Homo sapiens, the Ratio IC50 turned out to be 428.
In the same order, the values of `Cc1cccc(-c2nc(NCc3ccc(C(N)=O)cc3)sc2-c2ccc3ncnn3c2)n1` are > 10000 nM, 25.7 nM and > 389.
In the case of `COc1cccc(CNc2nc(-c3cccc(C)n3)c(-c3ccc4ncnn4c3)s2)c1OC`, the 50% inhibitory concentration (IC50) was > 10000 nM in assay [1] and 43.5 nM on TGF-beta receptor type-1. Further, the Ratio IC50 in the assay listed under Homo sapiens was > 230.
In the same order, the values of `Cc1cccc(-c2nc(NCc3ccc(Cl)cc3)sc2-c2ccc3ncnn3c2)n1` are > 10000 nM, 15.8 nM and > 633.
Taken in the same sequence, the figures for `Cc1cccc(-c2nc(NCc3ccc(C#N)cc3)sc2-c2ccc3ncnn3c2)n1` were > 10000 nM, 30.8 nM and > 325.
In the same order, the values of `Cc1cccc(-c2nc(NCc3ccc(Cl)c(Cl)c3)sc2-c2ccc3ncnn3c2)n1` are > 10000 nM, 21.9 nM and > 457.
For the molecule `COc1ccc(CNc2nc(-c3cccc(C)n3)c(-c3ccc4ncnn4c3)s2)cc1`, the figures for the IC50 (in assay [1]; on TGF-beta receptor type-1) were > 10000 nM and 24.3 nM, respectively. Also, the Ratio IC50 in the assay listed under Homo sapiens was > 412.
On to `Cc1cccc(-c2nc(NCc3ccccc3F)sc2-c2ccc3ncnn3c2)n1`, for which the half-inhibitory concentration (IC50) is > 10000 nM in assay [1] and 10.4 nM on TGF-beta receptor type-1. Moreover, the Ratio IC50 in the assay listed under Homo sapiens is > 962.
As for `Cc1cc(C)cc(CNc2nc(-c3cccc(C)n3)c(-c3ccc4ncnn4c3)s2)c1`, the IC50 in assay [1] was > 10000 nM; at TGF-beta receptor type-1, 22 nM. In the assay listed under Homo sapiens, the Ratio IC50 was > 455.
In the same order, the values of `Cc1cccc(-c2sc(NCc3cccc(C#N)c3)nc2-c2ccc3ncnn3c2)n1` are > 10000 nM, 25.1 nM and > 398.
Taken in the same sequence, the figures for `Cc1cccc(-c2nc(NCc3ccccc3OC(F)(F)F)sc2-c2ccc3ncnn3c2)n1` were > 10000 nM, 35.9 nM and > 279.
As for `Cc1cccc(-c2nc(NCc3cccc(Cl)c3Cl)sc2-c2ccc3ncnn3c2)n1`, the IC50 in assay [1] is > 10000 nM; on TGF-beta receptor type-1, 34.3 nM. In addition, the Ratio IC50 in the assay listed under Homo sapiens is > 292.
In the same order, the values of `COc1cccc(CNc2nc(-c3cccc(C)n3)c(-c3ccc4ncnn4c3)s2)c1` are > 10000 nM, 11.4 nM and > 877.
